Compound activity as filed in PubChem.
The list is not random: actives were taken first. Their share in the collection is about 3.1%.
ADAM17 inh: inhibitors of human ADAM17. recombinant ADAM17, EDANS/DABCYL FRET peptide cleavage. inhibition, % at 6.95 µM. AID 720648. P78536. 370,000 tested, 0.83% active;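 active means inhibition above the mean of compounds lying between control limits plus 3 SD, set per campaign, cut at about 8.5% in these data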;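 further: 0% = DMSO-only wells as the low control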
V-ATPase pH: regulators of yeast V-ATPase proton transport; S. cerevisiae, pHLuorin cytosolic pH fluorescence; response, % at 10 µM; 350,000 tested, 0.37% active; AID 504577; in the data active means response mostly above about 7.3%, no sharp cut-off; inactive means mostly below about 5.4%; further: actives read high
Hep lipid drop: modulators of hepatic lipid droplet formation. AID 1656. 240,000 tested, 0.4% active. AML12 mouse hepatocytes, oleate lipid droplets, BODIPY imaging. inhibition, % at 6.5 µM;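 active means lipid droplet intensity inhibited by at least 50%, with more than 500 cells counted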
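Assay system: AML12 mouse liver cells | Compound: 6.5 µM single-point dosing | Schedule: Overnight exposure | Technique: Fluorescence imaging, 20x objective, two fields per well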
ADAM10 inh: inhibitors of human ADAM10 | O14672 | recombinant ADAM10, EDANS/DABCYL FRET peptide cleavage, 3 h | inhibition, % at 7 µM | 370,000 tested, 0.62% active;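 active means inhibition above a per-campaign cutoff equal to the mean of compounds falling between control-based bounds plus 3 SD, cut at about 20% in these data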;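 further: 0% = DMSO wells while the 100% control is not disclosed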
Target sequence (O14672 214-748 limits assumed): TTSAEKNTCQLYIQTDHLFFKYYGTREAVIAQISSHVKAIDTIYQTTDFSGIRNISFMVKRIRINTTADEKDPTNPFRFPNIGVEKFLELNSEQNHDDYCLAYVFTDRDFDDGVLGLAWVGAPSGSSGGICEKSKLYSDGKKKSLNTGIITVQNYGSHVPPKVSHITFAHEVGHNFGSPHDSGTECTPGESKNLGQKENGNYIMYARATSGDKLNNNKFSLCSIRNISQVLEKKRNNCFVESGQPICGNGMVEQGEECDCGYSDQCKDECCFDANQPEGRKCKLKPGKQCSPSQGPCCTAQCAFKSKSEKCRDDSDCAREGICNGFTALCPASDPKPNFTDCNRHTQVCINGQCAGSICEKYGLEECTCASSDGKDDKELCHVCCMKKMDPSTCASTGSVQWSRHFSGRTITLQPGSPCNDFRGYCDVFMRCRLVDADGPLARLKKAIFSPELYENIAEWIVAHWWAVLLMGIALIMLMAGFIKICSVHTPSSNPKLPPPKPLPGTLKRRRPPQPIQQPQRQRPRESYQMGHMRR
aDG glyco act: alpha-DG glycosylation activation; activation, % at 10 µM; Pro5-aDG cells, alpha-DG glycosylation AlphaScreen (IIH6); 0% Pro5, 100% B10-LARGE cell signal; 360,000 tested, 0.22% active; AID 624168;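 active means activation of at least 8% versus controls, or a plate z-score of at least 8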;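 further: Pro5 are CHO cells carrying HIG-tagged alpha-DG that lacks glycosylation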
MPTP inh: inhibitors of mitochondrial permeability transition pore. isolated mouse mitochondria, Ca2+ swelling absorbance, 30 min. inhibition, % at 10 µM. 360,000 tested, 1.4% active. AID 602449;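 active means inhibition of 50% or more, scaled per plate between neutral and stimulator controls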;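 further: 0% = DMSO wells given calcium and 100% = 1 mM EGTA wells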
MPTP counter: membrane potential counter-screen of mitochondrial pore inhibitors; shares compounds with MPTP inh; isolated mitochondria, Rhodamine 123 fluorescence; inhibition, % at 10 µM; 5,000 tested, 78% active; AID 624504; in the data active means inhibition above about 22%;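 further: 0% = DMSO vehicle and 100% = positive control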
MPTP abs DR: MPTP inhibition, dose response swelling confirmation; shares compounds with MPTP inh; isolated mitochondria swelling, absorbance; IC50, µM; 780 tested, 58% active; in the data active means IC50 below about 20 µM
MPTP counter DR: active in counter-screen for permeability transition pore inhibitors | 780 tested, 49% active | IC50, µM | shares compounds with MPTP inh | isolated mitochondria counterscreen, fluorescence read-out; in the data active means IC50 below about 80 µM
* marks the source's active call; other numbers are inactive results; i = inactive; / = no result given.

SMILES	ADAM17 inh	V-ATPase pH	Hep lipid drop	ADAM10 inh	aDG glyco act	MPTP inh	MPTP counter	others
O=C(O)CN1C(=O)/C(=C/c2ccc(N3CCCCC3)o2)SC1=S	-10	7	-1	-11	0	1	/
CCN(CC)CCCNC(=O)c1cn(CC)c2ccc(S(=O)(=O)N(C)C3CCCCC3)cc2c1=O	0	1	16	0	0	0	/
CCOC(=O)C(C)On1c(-c2cccc(Cl)c2)nc2ccc([N+](=O)[O-])cc21 (stereo unspecified)	0	2	-3	3	1	87*	99*
COC(=O)C1CN(Cc2cn(Cc3ccc(Cl)cc3)nn2)CCS(=O)(=O)N1Cc1ccc(F)cc1 (stereo unspecified)	0	/	/	0	/	/	/
OC(COc1ccc(OCc2ccccc2)cc1)CN1CCCCC1 (stereo unspecified)	-3	2	17	0	0	0	/
O=[N+]([O-])c1cc(/C=N/N/C(=N/c2ccccn2)c2ccccn2)ccc1O	-1	-23	3	12	4	78*	8
CC(C)(C)C(=O)OC12CCCN(C1)/C(=C/c1cccnc1)C2 (stereo unspecified)	0	/	/	3	/	/	/
CC1CCN(S(=O)(=O)c2ccc(NC(=O)Cn3nnc(-c4ccccc4)n3)cc2)CC1	10*	-1	/	19	0	54*	56*
N#Cc1cccc(NC(=O)COC(=O)c2cc(S(=O)(=O)Nc3ccccc3Cl)ccc2O)c1	-8	-2	/	-36	0	58*	86*
COc1ccccc1/C=C/CN1CCC(n2nccc2NC(=O)CCc2ccccc2)CC1	0	2	-24	-8	2	74*	109*
Clc1cccc(CSc2ncnc3sc4c(c23)CCCC4)c1	1	/	/	-2	/	/	/
CN(Cc1ccccc1F)C(=O)C1C2C=CC3(CN(Cc4ccccc4)C(=O)C13)O2 (stereo unspecified)	-3	/	/	-4	/	/	/
O=C(CCN1C(=O)/C(=C\c2cccc(Br)c2)SC1=S)NCCCN1CCOCC1	2	3	-16	-1	0	65*	18	MPTP abs DR=17*;MPTP counter DR=17*
O=C(Nc1cc(Sc2nc3ccccc3s2)cc([N+](=O)[O-])c1)c1ccccc1	5	1	-7	8	1	90*	73*
O=C(O)C1CC=CCC1C(=O)Nc1cc(Cl)ccc1Cl (stereo unspecified)	-4	1	3	-3	0	0	/
CC(C)Nc1nc2nonc2nc1Nc1ccccc1	3	0	-25	1	0	91*	81*
c1cncc(C2Nc3ccccc3-c3nc4ccccc4n32)c1 (stereo unspecified)	i	0	2	i	0	59*	88*
CCCCCCC1CC(CSC(=N)N)OC1=O (stereo unspecified)	5	4	2	12	0	91*	-5	MPTP abs DR=i;MPTP counter DR=>80
Cc1nc(NS(=O)(=O)c2ccc(Cl)s2)c2c3c(sc2n1)CCCC3	-10	4	-1	-38	0	84*	77*
C=CCn1c(COc2ccc(C)cc2)nnc1SCC(=O)c1ccc(-c2ccccc2)cc1	0	/	/	8	/	/	/
CCCCNC(=O)C[C@@H]1C[C@]2(C(=O)OCC)CCC3=C2N(CCC3)C1=O	-4	/	/	2	/	/	/
O=[N+]([O-])c1ccccc1C=NNc1ccccc1	0	-2	/	-1	-1	1	/
CC(C)C(NC(=O)c1ccccc1)C(=O)NCC(c1ccccc1)N(C)C (stereo unspecified)	2	-2	10	-1	1	-3	/
COc1ccc(-c2cc(=Nc3ccc(C)cc3)c3ccccc3o2)cc1	-198	4	/	i	0	63*	12	MPTP abs DR=>100;MPTP counter DR=14*
Cc1cccc(-c2nnc(SCC(=O)c3ccc(F)cc3)n2C)c1	1	/	/	-1	/	/	/
Cc1ccc(C)c(NC(=S)NC(NC(=O)OCc2ccccc2)C(Cl)(Cl)Cl)c1 (stereo unspecified)	2	2	-28	8	1	95*	83*
CCN(CC)S(=O)(=O)c1ccc(Cl)c(C(=O)Nc2ccc(Cl)cc2[N+](=O)[O-])c1	5	2	-31	6	3	91*	92*
